Values joined by “and” are separate entries in the source; they are usually repeats but may differ in a detail not shown here. Equal entries are not always repeated. Each block holds one molecule with its values, some of them ahead of it. Active and inactive are the calls of the source. The rule behind the calls is not given here.
Tests used:
[1] = Stability in DMSO solution assessed as parent compound remaining at 10 mM incubated for 38 days exposed to laboratory air by HPLC method
[2] = Drug metabolism assessed as oxidative compound decompostion after irradiation with visible light under oxygen-saturated environment using [18]O2 in presence of rose bengal photosensitizer using by LC/MS method; type: physicochemical
[3] = biological target: DNA dC->dU-editing enzyme APOBEC-3A (Homo sapiens, UniProt P31941); assay: Inhibition of APOBEC3A (unknown origin) by fluorescence-based ssDNA C-to-U deaminase assay
In short: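 Recombinant purified A3A was tested in dose-response up to 200 μM, with compound from DMSO stock. C-to-U deamination was read by fluorescence from the 6-FAM/TAMRA-labelled probe in a coupled uracil DNA glycosylase step, and IC50 was taken from the dose-response curve.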

[4] = biological target: T1, DNA dC->dU-editing enzyme APOBEC-3G (Homo sapiens, UniProt Q9HC16); assay: Inhibition of APOBEC3G (unknown origin) fluorescence-based ssDNA C-to-U deaminase assay
[5] = Toxicity against HEK293T cells assessed as cell viability at 50 uM incubated for 5 days; type: cell-based, HEK-293T; details: human, read-out: Activity
[6] = biological target: T1, DNA dC->dU-editing enzyme APOBEC-3G; assay: Inhibition of APOBEC3G (unknown origin) up to 200 uM using ssDNA oligomer 5'-6-FAM-AAA-TAT-TCC-CTA-ATA-GAT-AAT-GTG-A-TAMRA-3' by fluorescence-based deamination assay
In short: (§1)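 Recombinant A3G was expressed and purified. A freshly prepared DMSO stock (day 0) was tested in dose response up to 200 μM. The read-out was the fluorescence-based ssDNA C-to-U deamination assay with a 5'-6-FAM/3'-TAMRA oligo, detected after uracil DNA glycosylase processing. Performed in triplicate, mean ± SD.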

[7] = biological target: T1, DNA dC->dU-editing enzyme APOBEC-3G; assay: Inhibition of APOBEC3G (unknown origin) up to 200 uM incubated for 3 to 72 days using ssDNA oligomer 5'-6-FAM-AAA-TAT-TCC-CTA-ATA-GAT-AAT-GTG-A-TAMRA-3' by fluorescence-based deamination assay; details: TDE = time-dependent effect
In short: (§2)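 A DMSO stock of the compound was aged in a closed microcentrifuge tube at 20-22 °C on the bench. The same stock was re-tested against recombinant A3G in dose response up to 200 μM at days 3, 21, 38 and 72. The assay was the fluorescence-based C-to-U deamination assay on a 6-FAM/TAMRA ssDNA oligo, with uracil DNA glycosylase in the read-out. Triplicates, mean ± SD.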

[8] = biological target: T1, DNA dC->dU-editing enzyme APOBEC-3G; assay: Inhibition of APOBEC3G (unknown origin) assessed as remaining enzyme activity at 200 uM incubated for 3 days using ssDNA oligomer 5'-6-FAM-AAA-TAT-TCC-CTA-ATA-GAT-AAT-GTG-A-TAMRA-3' by fluorescence-based deamination assay
In short: as §2

[9] = biological target: T1, DNA dC->dU-editing enzyme APOBEC-3G; assay: Inhibition of APOBEC3G (unknown origin) assessed as remaining enzyme activity at 200 uM incubated for 21 days using ssDNA oligomer 5'-6-FAM-AAA-TAT-TCC-CTA-ATA-GAT-AAT-GTG-A-TAMRA-3' by fluorescence-based deamination assay
In short: as §2

[10] = biological target: T1, DNA dC->dU-editing enzyme APOBEC-3G; assay: Inhibition of APOBEC3G (unknown origin) assessed as remaining enzyme activity at 200 uM incubated for 38 days using ssDNA oligomer 5'-6-FAM-AAA-TAT-TCC-CTA-ATA-GAT-AAT-GTG-A-TAMRA-3' by fluorescence-based deamination assay
In short: as §2

[11] = biological target: T1, DNA dC->dU-editing enzyme APOBEC-3G; assay: Inhibition of APOBEC3G (unknown origin) assessed as remaining enzyme activity at 200 uM incubated for […] using ssDNA oligomer 5'-6-FAM-AAA-TAT-TCC-CTA-ATA-GAT-AAT-GTG-A-TAMRA-3' by fluorescence-based deamination assay
[12] = biological target: T1, DNA dC->dU-editing enzyme APOBEC-3G; assay: Inhibition of APOBEC3G (unknown origin) assessed as remaining enzyme activity at 200 uM using ssDNA oligomer 5'-6-FAM-AAA-TAT-TCC-CTA-ATA-GAT-AAT-GTG-A-TAMRA-3' by fluorescence-based deamination assay
In short: as §1

[13] = Drug metabolism assessed as compound formation using compound-1 by LC-MS method; type: physicochemical
In short: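 10 mM DMSO stocks were gently shaken at 25 °C open to air and analysed on day 38 by LC-MS. The LC-MS used a C18 column (0.5 × 150 mm, 5 μm) at 15 μL/min with trifluoroacetic and formic acid modifiers, and an ion-trap MS in positive-ion mode. Decomposition products were scored as detected or not detected.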

[14] = Drug metabolism assessed as oxidative compound decompostion after irradiation with visible light under oxygen-saturated environment in presence of rose bengal photosensitizer using compound-1 by LC/MS method; type: physicochemical
[15] = Drug metabolism in DMSO solution assessed as compound formation incubated for 38 days exposed to laboratory air by LC/MS method; type: physicochemical; details: 912 h
[16] = biological target: T1, DNA dC->dU-editing enzyme APOBEC-3G; assay: Inhibition of APOBEC3G (unknown origin) assessed as reduction enzyme efficiency at 200 uM using ssDNA oligomer 5'-6-FAM-AAA-TAT-TCC-CTA-ATA-GAT-AAT-GTG-A-TAMRA-3' by fluorescence-based deamination assay
In short: as §1

[17] = Drug metabolism assessed as formation of oxidative decomposition products by LC-MS method; type: physicochemical
[18] = Drug level assessed as compound formation using compound-1 in DMSO incubated for 16 months by 1H and 13C NMR method; type: physicochemical; details: 11688 h
[19] = Drug level assessed as compound formation using compound-1 in DMSO incubated for 16 months by IR method; type: physicochemical; details: 11688 h
[20] = Drug level assessed as compound formation using compound-1 in DMSO incubated for 16 months by LC-MS method; type: physicochemical; details: 11688 h
[21] = biological target: T1, DNA dC->dU-editing enzyme APOBEC-3G; assay: Inhibition of APOBEC3G (unknown origin) using ssDNA oligomer 5'-6-FAM-AAA-TAT-TCC-CTA-ATA-GAT-AAT-GTG-A-TAMRA-3' by fluorescence-based deamination assay
In short: as §1

T1 sequence (Q9HC16 whole entry): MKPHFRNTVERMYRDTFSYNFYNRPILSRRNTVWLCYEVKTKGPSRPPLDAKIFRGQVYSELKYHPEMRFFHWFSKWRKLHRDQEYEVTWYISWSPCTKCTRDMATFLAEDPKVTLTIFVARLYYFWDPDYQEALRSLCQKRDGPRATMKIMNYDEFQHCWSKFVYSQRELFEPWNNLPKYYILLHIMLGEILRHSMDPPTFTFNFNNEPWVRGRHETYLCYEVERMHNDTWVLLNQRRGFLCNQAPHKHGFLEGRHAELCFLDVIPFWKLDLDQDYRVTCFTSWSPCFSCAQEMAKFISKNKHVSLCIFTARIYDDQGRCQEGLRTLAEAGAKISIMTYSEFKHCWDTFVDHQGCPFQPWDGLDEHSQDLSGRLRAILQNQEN
Chain of DNA dC->dU-editing enzyme APOBEC-3A (P31941 whole entry): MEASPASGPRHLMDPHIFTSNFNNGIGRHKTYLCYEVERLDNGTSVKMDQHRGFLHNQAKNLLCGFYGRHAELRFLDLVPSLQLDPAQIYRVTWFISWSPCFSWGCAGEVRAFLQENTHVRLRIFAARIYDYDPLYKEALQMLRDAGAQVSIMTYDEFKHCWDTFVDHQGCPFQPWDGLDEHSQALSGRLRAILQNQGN

Structure (SMILES): Nc1nnc(-c2ccncc2)s1
inhibition [12]: inactive

Structure (SMILES): CC1(OO)C=CC(O)(c2cc(C(=O)Nc3nnc(-c4ccncc4)s3)c3ccccc3n2)O1 (configuration not stated)
inhibition [12]: inactive | Drug metabolism [13]: metabolite_detected | Drug metabolism [14]: metabolite_detected

Structure (SMILES): O=C(O)/C=C\C(=O)c1cc(C(=O)Nc2nnc(-c3ccncc3)s2)c2ccccc2n1
Drug metabolism [15]: metabolite_detected

Structure (SMILES): O=C(O)c1ccnc(-c2ccco2)c1
remaining at 912 h, 10000 µM [1]: 92%

Structure (SMILES): O=C(O)c1cc(-c2ccco2)nc2ccccc12
remaining at 912 h, 10000 µM [1]: 69%

Structure (SMILES): O=C(Nc1nnc(-c2ccncc2)s1)c1cc(=O)[nH]c2ccccc12
Activity [12]: 83% | inhibition [16]: 50% | Drug metabolism [17]: metabolite_detected | Drug metabolism [14]: metabolite_detected | Drug metabolism [15]: metabolite_detected | Drug metabolism [18]: metabolite_detected | Drug metabolism [19]: metabolite_detected | Drug metabolism [20]: metabolite_detected

Structure (SMILES): O=C(O)c1cc(-c2ccco2)cc2ccccc12
remaining at 912 h, 10000 µM [1]: 89%

Structure (SMILES): O=C(O)c1cc(C(=O)Nc2nnc(-c3ccncc3)s2)c2ccccc2n1
Activity [12]: 43% | Drug metabolism [13]: metabolite_detected | Drug metabolism [14]: metabolite_detected | Drug metabolism [15]: metabolite_detected

Structure (SMILES): CC(=O)/C=C\C(=O)c1cc(C(=O)Nc2nnc(-c3ccncc3)s2)c2ccccc2n1
Drug metabolism [13]: metabolite_detected | IC50 [21]: 20 µM | Drug metabolism [14]: metabolite_detected | Drug metabolism [15]: metabolite_detected

Structure (SMILES): c1coc(-c2ccc3ccccc3n2)c1
remaining at 912 h, 10000 µM [1]: 117%

Structure (SMILES): CC1(O)C=CC(OO)(c2cc(C(=O)Nc3nnc(-c4ccncc4)s3)c3ccccc3n2)O1 (configuration not stated)
inhibition [12]: inactive | Drug metabolism [13]: metabolite_detected | Drug metabolism [14]: metabolite_detected

Structure (SMILES): Cc1ccc(-c2cc(C(=O)Nc3nnc(-c4ccncc4)s3)ccn2)o1
remaining at 912 h, 10000 µM [1]: 34%

Structure (SMILES): O=C(Nc1nnc(-c2ccncc2)s1)c1cc(-c2ccco2)nc2ccccc12
remaining at 912 h, 10000 µM [1]: 101%

Structure (SMILES): O=CCC(=O)c1cc(C(=O)Nc2nnc(-c3ccncc3)s2)c2ccccc2n1
Drug metabolism [15]: metabolite_detected

Structure (SMILES): Cc1ccc(-c2cc(C(=O)O)ccn2)o1
remaining at 912 h, 10000 µM [1]: 85%

Structure (SMILES): O=C(Nc1nnc(-c2ccncc2)s1)c1cc(-c2ccco2)cc2ccccc12
remaining at 912 h, 10000 µM [1]: 0%

Structure (SMILES): O=C(Nc1nnc(-c2ccncc2)s1)c1ccnc(-c2ccco2)c1
remaining at 912 h, 10000 µM [1]: 90%

Structure (SMILES): Cc1ccc(-c2cc(C(=O)Nc3nnc(-c4ccncc4)s3)c3ccccc3c2)o1
remaining at 912 h, 10000 µM [1]: 25%

The next lines start with results.

remaining at 912 h, 10000 µM [1]: 55%
Structure (SMILES): Cc1ccc(-c2cc(C(=O)NC(C)C3CCCO3)c3ccccc3n2)o1 (configuration not stated)

IC50 [3]: 2.8 µM and 9.8 µM | IC50 [4]: 10.8 µM and 50.3 µM | inhibition [6]: inactive | inhibition [7]: tde | Activity [8]: 82% | Activity [9]: 55% | Activity [10]: 29% | Activity [11]: 29% | remaining at 912 h, 10000 µM [1]: 6%
Structure (SMILES): Cc1ccc(-c2cc(C(=O)Nc3nnc(-c4ccncc4)s3)c3ccccc3n2)o1
Drug metabolism [2]: metabolite_detected | viability at 120 h, 50 µM [5]: > 85%

remaining at 912 h, 10000 µM [1]: 54%
Structure (SMILES): Cc1ccc(-c2cc(C(=O)NC3CCCCC3)c3ccccc3n2)o1

remaining at 912 h, 10000 µM [1]: 26%
Structure (SMILES): Cc1ccc(-c2cc(C(=O)N3CCN(S(C)(=O)=O)CC3)c3ccccc3n2)o1

remaining at 912 h, 10000 µM [1]: 64%
Structure (SMILES): O=C(NNC(=O)c1cc(-c2ccco2)nc2ccccc12)NC1CCCCC1

remaining at 912 h, 10000 µM [1]: 56%
Structure (SMILES): Cc1ccc(-c2cc(C(=O)NCc3ccc4c(c3)OCO4)c3ccccc3n2)o1

remaining at 912 h, 10000 µM [1]: 84%
Structure (SMILES): COc1ccc(CCNC(=O)c2cc(-c3ccc(C)o3)nc3ccccc23)cc1

remaining at 912 h, 10000 µM [1]: 102%
Structure (SMILES): Cc1ccc(-c2ccc3ccccc3n2)o1

remaining at 912 h, 10000 µM [1]: 82%
Structure (SMILES): Cc1ccc(-c2cc(C(=O)O)c3ccccc3c2)o1

remaining at 912 h, 10000 µM [1]: 19%
Structure (SMILES): COC(=O)c1cc(NC(=O)c2cc(-c3ccc(C)o3)nc3ccccc23)cc(C(=O)OC)c1

remaining at 912 h, 10000 µM [1]: 73%
Structure (SMILES): Cc1cccc(NC(=O)c2cc(-c3ccc(C)o3)nc3ccccc23)n1

remaining at 912 h, 10000 µM [1]: 83%
Structure (SMILES): Cc1ccc(-c2cc(C(=O)O)c3ccccc3n2)o1

From ChEMBL document CHEMBL3612064, “Oxidative Reactivities of 2-Furylquinolines: Ubiquitous Scaffolds in Common High-Throughput Screening Libraries” (J Med Chem, 2015)
